A selection: hits, their analogues and other compounds. The true share with any hit is near 2.2%.
CSN inh = inhibitors of human CSN-mediated cullin deneddylation; Purified CSN, SCF-Nedd8-OG deneddylation, fluorescence polarization; inhibition, % at 12.5 µM; 0.38% of 360,000 active;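 active = pattern-corrected inhibition above about 35%, with an unprinted fluorescence ratio check between 0.5 and 1.5, limit read from the data, passing the limit was not always enough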;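 note: 0% = enzyme with substrate and 100% = substrate without enzyme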
Target sequence (Q92905 whole entry, looked up, one chain of several): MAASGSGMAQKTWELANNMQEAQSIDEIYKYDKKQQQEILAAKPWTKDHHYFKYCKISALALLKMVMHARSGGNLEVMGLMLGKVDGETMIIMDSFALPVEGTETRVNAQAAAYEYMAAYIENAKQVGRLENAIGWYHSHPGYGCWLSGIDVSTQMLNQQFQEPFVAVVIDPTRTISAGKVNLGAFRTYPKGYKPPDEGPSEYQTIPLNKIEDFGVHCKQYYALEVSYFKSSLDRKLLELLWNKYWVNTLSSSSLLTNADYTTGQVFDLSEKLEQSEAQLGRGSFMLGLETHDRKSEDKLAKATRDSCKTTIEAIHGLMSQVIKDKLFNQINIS
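Schedule: reaction 90 min, room temperature / Assay system: HEK293T-derived human Csn5 enzyme / Input: Csn5 at 0.24 nM final / Measure: inhibition of Csn5 cleavage, % / Control set: substrate-only high control, full reaction low control / Technique: fluorescence polarization of the substrate / Buffer or medium: Tris/NaCl/DTT buffer, pH 7.5 / Reagent: SCFSkp2-Nedd8OG substrate at 10 nM final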
Myeloid diff 2 = compounds promoting myeloid differentiation | ER-HoxA9 myeloid progenitors, lysozyme-GFP differentiation, flow cytometry | calls only at 10 µM | 1% of 360,000 active | AID 624256;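 active = normalized GFP-positive differentiation at or above the plate's own cutoff, the solvent-only control mean plus 3 SD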;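 note: cells exposed to compound for four days before flow analysis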
Granule exo inh = lytic granule exocytosis inhibition; inhibition, % at 10 µM; 0.66% of 360,000 active; AID 651702; TALL-104 LAMP-1 surface exposure, flow cytometry; cells stimulated with thapsigargin and PMA;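 active = inhibition above about 55%, limit read from the data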
HNF4A DNA FP = change in binding of human HNF4 alpha to DNA. HNF4a-FITC DNA binding, fluorescence polarization, 1 h. AID 1224865. P41235. 0.3% of 360,000 active. activity change, % at 10 µM; in the data active = activity change above about 30%, passing the limit was not always enough
The depositor's hits bear a star.

COc1ccccc1NS(=O)(=O)c1ccc(O)c(C(=O)OCC(=O)N2c3ccccc3CC2C)c1 (centres undefined) was read as CSN inh 1, Myeloid diff 2 active, Granule exo inh -1 and HNF4A DNA FP -4.
Screening CC(C)[C@H](NC(=O)c1ccccc1F)C(=O)OCC(=O)Nc1sccc1C(N)=O returned CSN inh -2, Myeloid diff 2 inactive, Granule exo inh 0 and HNF4A DNA FP 4.
For CCC(=O)Nc1cccc(C(=O)N(Cc2ccccc2)Cc2ccccc2)c1 the results were CSN inh 5, Myeloid diff 2 inactive, Granule exo inh 4 and HNF4A DNA FP 4.
`O=C(CN1CCc2ccccc2C1)Nc1ccc(OC(F)(F)F)cc1` gave CSN inh 0, Myeloid diff 2 inactive, Granule exo inh -5 and HNF4A DNA FP -2.
`CN(C)CCCNS(=O)(=O)c1ccc(NC2CCCCCC2)c([N+](=O)[O-])c1` gave CSN inh 2, Myeloid diff 2 inconclusive, Granule exo inh 60* and HNF4A DNA FP 7.
`O=C1CCN(Cc2ccccc2)C=C1c1cccc(O)c1` gave CSN inh 2, Myeloid diff 2 inactive, Granule exo inh 1 and HNF4A DNA FP 1.
`CCOc1cc(/C=C/C(=O)c2ccc3c(c2)OCCO3)ccc1OCC(=O)N(C)C` gave CSN inh 5, Myeloid diff 2 active, Granule exo inh 1 and HNF4A DNA FP 2.
`CCCC(=O)Nc1nc2ccc(OCC)cc2s1` gave CSN inh 1, Myeloid diff 2 inactive, Granule exo inh -10 and HNF4A DNA FP -2.
`Cc1ccc(S(=O)(=O)N2CCC(C(=O)OCC(=O)N(C)C3CCCCC3)CC2)cc1C` gave CSN inh -5, Myeloid diff 2 inactive, Granule exo inh -4 and HNF4A DNA FP -3.
Screening C#CCOCCOCCOCCNc1nc(N2CCN(C(=O)[C@H](CCCCN)n3cc([C@@H](N)C(C)CC)nn3)CC2)nc(N2CCN(C(=O)[C@H](Cc3cc4ccccc4[nH]3)n3cc([C@@H](N)C(C)CC)nn3)CC2)n1 (some centres undefined) returned CSN inh 21, Myeloid diff 2 inactive, Granule exo inh 3 and HNF4A DNA FP 49*.
`O=C(N/N=C/C1=C(N2CCOCC2)C(=C\c2ccccc2)/CC1)Nc1ccccc1` gave CSN inh 0, Myeloid diff 2 inactive, Granule exo inh -7 and HNF4A DNA FP 3.
For COc1ccc(/C(O)=C/c2nc3ccc(C(=O)NCCc4cccc(C)c4)cc3[nH]c2=O)cc1OC the results were CSN inh 2, Myeloid diff 2 inactive, Granule exo inh 2 and HNF4A DNA FP 44*.
For O=C1C2C(C(=O)N1/N=C/c1ccc(N3CCCCC3)o1)C1C=CC2C12CC2 (centres undefined) the results were CSN inh 3, Myeloid diff 2 inactive, Granule exo inh 68* and HNF4A DNA FP 1.
Screening O=C(N/N=C/c1ccccc1C(=O)O)c1ccc(COc2cccc3cccnc23)cc1 returned CSN inh -7, Myeloid diff 2 active, Granule exo inh 0 and HNF4A DNA FP 0.
For Cc1cccn2c(=O)c(/C=C(\C#N)C(=O)NC3CCS(=O)(=O)C3)c(Oc3ccccc3Cl)nc12 (centres undefined) the results were CSN inh -3, Myeloid diff 2 inactive, Granule exo inh -2 and HNF4A DNA FP -5.
For O=C(C1CCC(CNS(=O)(=O)c2ccccc2)CC1)N1CCOCC1 (centres undefined) the results were CSN inh -5, Myeloid diff 2 inactive, Granule exo inh -4 and HNF4A DNA FP 4.
`CCCCOC(=O)c1[nH]c2c(c1C)C(=O)CC(c1cc(OC)c(OC)c(OC)c1)C2` (centres undefined) gave CSN inh -4, Myeloid diff 2 active, Granule exo inh 7 and HNF4A DNA FP -1.
`CCOc1ccc(C(=O)Nc2cc(NC(=O)c3ccc(OCC)c(Cl)c3)cc(C(=O)O)c2)cc1Cl` gave CSN inh 49*, Myeloid diff 2 inactive, Granule exo inh -5 and HNF4A DNA FP 0.
Cc1ccc(-c2nc(N/N=C/c3ccccc3[N+](=O)[O-])c3ccccc3n2)cc1 was read as CSN inh 3, Myeloid diff 2 active, Granule exo inh -1 and HNF4A DNA FP 1.
CN(CC(=O)Nc1cccc(F)c1)C(=O)c1cc(-c2ccco2)nc2ccccc12 was read as CSN inh 55*, Myeloid diff 2 inactive, Granule exo inh 2 and HNF4A DNA FP -16.
`COc1ccccc1N(C)S(=O)(=O)c1ccc(C(=O)N2CCCC(C(F)(F)F)C2)cc1` (centres undefined) gave CSN inh 1, Myeloid diff 2 inactive, Granule exo inh 1 and HNF4A DNA FP 5.
Cc1ccc2nc(SCC(=O)NCC3CCCO3)c(C#N)cc2c1 (centres undefined) was read as CSN inh -3, Myeloid diff 2 inactive, Granule exo inh 1 and HNF4A DNA FP -4.
For CC(/C=C/c1ccco1)=N\NC(=O)CNc1ccc2ccccc2c1 the results were CSN inh -1, Myeloid diff 2 inactive, Granule exo inh 100* and HNF4A DNA FP -1.
CCOC(=O)c1c(Nc2ccc(Cl)cc2)sc(/C=C2\C=Nc3ccccc32)c1O was read as CSN inh 18, Myeloid diff 2 inactive, Granule exo inh 9 and HNF4A DNA FP 45*.
`CN(Cc1ccccc1)S(=O)(=O)c1ccc(Cl)nc1` gave CSN inh 40*, Myeloid diff 2 inactive, Granule exo inh 0 and HNF4A DNA FP -2.
For CC(NC(=O)CSc1nc2sc3c(c2c(=O)n1-c1ccccc1)CCCC3)c1ccccc1 (centres undefined) the results were CSN inh 5, Myeloid diff 2 inactive, Granule exo inh 0 and HNF4A DNA FP 3.
Screening COc1ccc(N/C=C\C(=O)c2ccc3c(c2)OCO3)cc1 returned CSN inh -1, Myeloid diff 2 inactive, Granule exo inh -2 and HNF4A DNA FP 10.
CCCN1C(=O)/C(=C/c2c(NCCCOC(C)C)nc3c(C)cccn3c2=O)SC1=S was read as CSN inh 56*, Myeloid diff 2 active, Granule exo inh 1 and HNF4A DNA FP 85.
`NC(=O)c1cc(S(=O)(=O)N2CCOCC2)ccc1Sc1ccccc1N` gave CSN inh -2, Myeloid diff 2 inactive, Granule exo inh -3 and HNF4A DNA FP 3.
For CCOC(=O)c1ccc(NS(=O)(=O)c2ccc3oc(=O)[nH]c3c2)cc1 the results were CSN inh -6, Myeloid diff 2 inactive, Granule exo inh 6 and HNF4A DNA FP 0.
O=C(/C=C/c1cn(-c2ccccc2)nc1-c1cccc(Cl)c1)N1CCN(c2ccccn2)CC1 was read as CSN inh 153*, Myeloid diff 2 inactive, Granule exo inh 2 and HNF4A DNA FP 2.
`CC(=O)Nc1ccc(NC(=O)C2CCN(C(=O)C3CC(=O)N(c4ccc(C)cc4)C3)CC2)cc1` (centres undefined) gave CSN inh 6, Myeloid diff 2 inconclusive, Granule exo inh -3 and HNF4A DNA FP -1.
Screening COc1ccc(OC)c(/C=C2\S/C(=N/NC(=O)c3ccc4ccccc4c3)NC2=O)c1 returned CSN inh 51*, Myeloid diff 2 inactive, Granule exo inh 0 and HNF4A DNA FP 1.

Bioassay records deposited in PubChem by several laboratories.
